Yeast fitness data for 167 variants are collected here from the RNAGym collection of RNA variant scans (doi:10.1126/science.aae0568).

Variants at the floor of the assay were thinned out.

B1: tRNA (parent)
chain: GUUCCGUUGGCGUAAUGGUAACGCGUCUCCCUCCUAAGGAGAAGACUGCGGGUUCGAGUCCCGUACGGAACG

The data set covers variants of B1. The data set can be described thus: yeast fitness relative to wild type (ratio to wild type); higher = fitter; tRNA-Arg(CCU), competitive growth, 37 C, YPD. The essentials: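 Changes in genotype frequencies gave Darwinian fitness relative to wild type. Frequencies were read by 100-nucleotide paired-end sequencing of gene amplicons before and after pooled Saccharomyces cerevisiae strains, carrying tRNA-Arg(CCU) gene variants at the native locus, were competed in YPD at 37°C for 24 hours in six replicates. A genotype was kept only with ≥ 100 starting reads, and estimates < 0.5 were set to 0.5.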
On to C4A C33G A45G, for which the yeast fitness was at most 0.5.

In the case of C4A C22U C30A, the yeast fitness is 0.504.

Consider C4A G18C C49A G52C, for which the yeast fitness is at most 0.5.

Consider C4A G23A U35C G56A, for which the yeast fitness was at most 0.5.

On to U3G U8C C33U C66A, for which the yeast fitness was at most 0.5.

Take C4A G10A A14G C31A: the yeast fitness is at most 0.5.

In the case of C4A C5G A36U G63A, the yeast fitness is at most 0.5.

In the case of U3G U8C A43C, the yeast fitness is at most 0.5.

For the variant C4A C34G G38C A70G, the yeast fitness is at most 0.5.

As for C4A A14U C29U G68A, the yeast fitness is at most 0.5.

In the case of C4A A14U C27U U28A, the yeast fitness was found to be 0.859.

On to U3G U8A C31A A69C A70G, for which the yeast fitness is at most 0.5.

Regarding C4A C24U A65C, the yeast fitness stood at 0.65.

C4A G10C C11U G41A A45C A65U: the yeast fitness was at most 0.5.

U3G U8G U19A A69C: the yeast fitness is at most 0.5.

Turning to C4A G6C C55U, the yeast fitness was at most 0.5.

Consider C4A C5U C24G A45U C66U, for which the yeast fitness was at most 0.5.

Take C4A A20U U28A C31U A65U: the yeast fitness was at most 0.5.

Regarding U3G U8C G68C, the yeast fitness is at most 0.5.

As to C4A G6A A14G C60U, the yeast fitness is at most 0.5.

For the variant C4A A20G G48A A69C, the yeast fitness is at most 0.5.

As for C4A A20U A43U, the yeast fitness was at most 0.5.

In the case of C4A C46A G67A, the yeast fitness was found to be 0.73.

Consider C4A C5U C34U, for which the yeast fitness is at most 0.5.

With C4A C55A A69C A70U, the yeast fitness was at most 0.5.

As to C4A C31U A42C C66A, the yeast fitness turned out to be 0.523.

Turning to C4A A15C A43G, the yeast fitness was at most 0.5.

For C4A G6C C55U G68C, the yeast fitness was at most 0.5.

As to C4A A42U, the yeast fitness is 0.716.

C4A G23A U35G C61A: the yeast fitness was at most 0.5.

For C4A G9C C11G A21C C55U C62U G67C, the yeast fitness is at most 0.5.

As for C4A C29G C34G, the yeast fitness is 0.782.

C4A A36G G44U G51C A65U: the yeast fitness was at most 0.5.

As for C4A C30G C31U C55A C61G G67A, the yeast fitness is at most 0.5.

As for C4A C5G C66U A70G, the yeast fitness was at most 0.5.

Take C4A C30U G38C A42G: the yeast fitness is at most 0.5.

U3G U8C A15G C24G G50A C55U: the yeast fitness is at most 0.5.

With C4A G17C G23C A57C, the yeast fitness was at most 0.5.

Turning to C4A C24G C61A C66U, the yeast fitness is at most 0.5.

For C4A C27U C66U, the yeast fitness amounted to 0.66.

C4A A21C U54A: the yeast fitness is at most 0.5.

Turning to C4A C22G C29U, the yeast fitness was found to be 0.556.

Regarding C4A G17A C60G, the yeast fitness came to 0.697.

Turning to U3G U26A C29A C34A G38A G67C, the yeast fitness stood at 0.712.

Take C4A G9A C24U C30U A36G G67A: the yeast fitness stood at 0.565.

For C4A C5A A15G U19C, the yeast fitness was at most 0.5.

C4A A42U G68C: the yeast fitness is at most 0.5.

On to C4A C11U C29G C34A G39C, for which the yeast fitness was at most 0.5.

C4A A40C G41C: the yeast fitness is at most 0.5.

On to C4A G6C U8A A20C A21U C33U C46U A57G, for which the yeast fitness was at most 0.5.

As for C4A G10A U54A, the yeast fitness is at most 0.5.

Turning to C4A A14U, the yeast fitness came out at 0.698.

As for C4A A14G, the yeast fitness is 0.72.

Turning to C4A C5G A20G U54A C62U, the yeast fitness is at most 0.5.

Consider C4A C31A U35C A45U, for which the yeast fitness was at most 0.5.

Turning to C4A C5A C66A A69C, the yeast fitness is at most 0.5.

For U3G G50C, the yeast fitness was 0.699.

On to C4A G10A A36U, for which the yeast fitness is at most 0.5.

Regarding C4A A57U, the yeast fitness came out at 0.714.

Take C4A C30G C49G: the yeast fitness was at most 0.5.

Turning to C4A C30G C49U, the yeast fitness was found to be 0.566.

Turning to C4A C5U U19A A42G, the yeast fitness is at most 0.5.

Turning to C4A A14C U26C A36G A65U, the yeast fitness is at most 0.5.

As to C4A C31A G56A, the yeast fitness worked out at 0.649.

C4A G6A A21C C24U: the yeast fitness was found to be 0.562.

Regarding C4A G18A C34G C66U, the yeast fitness is at most 0.5.

As to C4A A14U C30A G67C, the yeast fitness was at most 0.5.

With U3G U8C, the yeast fitness worked out at 0.681.

On to C4A G18A C27A A37C G56A, for which the yeast fitness came out at 0.579.

In the case of C4A A20U U32C A43U, the yeast fitness was at most 0.5.

In the case of C4A C5A, the yeast fitness came out at 0.752.

For the variant C4A C5U, the yeast fitness worked out at 0.837.

For C4A C24G C33G G63C, the yeast fitness was at most 0.5.

On to C4A A57C C62U, for which the yeast fitness is at most 0.5.

Regarding C4A C5A U28G C31G U47C A57U A70G, the yeast fitness is at most 0.5.

Consider C4A C5U U19A C66A, for which the yeast fitness was at most 0.5.

Consider C4A C5A C29U G51C, for which the yeast fitness was at most 0.5.

In the case of C4A A14G C24U U32G A42U A43G C66U, the yeast fitness was at most 0.5.

For C4A G18C C34U, the yeast fitness was at most 0.5.

For C4A A21G C27U, the yeast fitness amounted to 0.686.

In the case of C4A G18A G58A A70U, the yeast fitness is at most 0.5.

With C4A G6A C33U A43U C49G G50C C61U C66U, the yeast fitness is at most 0.5.

For C4A C29G C34G C49U, the yeast fitness was 0.557.

Take C4A A15G G17A C30G G48A U53C C62U: the yeast fitness was at most 0.5.

Regarding C4A C30G C66A, the yeast fitness was at most 0.5.

C4A G9A U16A C30U A40G C46U: the yeast fitness is at most 0.5.

Regarding C4A C24A G52C A57C U59A, the yeast fitness is 0.57.

As to C4A G18C C29A C31A A36U, the yeast fitness is at most 0.5.

On to C4A A21G C49G G63C, for which the yeast fitness stood at 0.538.

For the variant C4A G6A C11A C22U C29U C55A G68U, the yeast fitness was at most 0.5.

In the case of C4A A20U, the yeast fitness was determined as 0.707.

On to C4A G17A, for which the yeast fitness is 0.718.

With C4A G10C C29G A65G, the yeast fitness is at most 0.5.

For C4A A15G, the yeast fitness came out at 0.844.

Consider C4A G18C C46G, for which the yeast fitness stood at 0.503.

Regarding U3G G48C, the yeast fitness came to 1.06.

As to C4A G23A C33G, the yeast fitness turned out to be 0.655.

As to C4A A14G C30G A45G, the yeast fitness is 0.758.

Turning to C4A C46G C60G, the yeast fitness is at most 0.5.

For C4A G6A A65G, the yeast fitness turned out to be 0.56.

For C4A A36G G58C, the yeast fitness is 0.565.

Turning to C4A C30U C55U, the yeast fitness is at most 0.5.

Consider C4A G17A U19C G41A C66U, for which the yeast fitness was at most 0.5.

C4A C30G G41C G68A: the yeast fitness was at most 0.5.

Turning to C4A G17A G41A U47C G50C, the yeast fitness was at most 0.5.

On to C4A C33G A45G A70U, for which the yeast fitness is at most 0.5.

As to C4A G10A G56C C60G C66U, the yeast fitness was at most 0.5.

Consider C4A A20G A37U C61A, for which the yeast fitness was at most 0.5.

In the case of C4A A20G G44C A45G, the yeast fitness stood at 0.506.

As to C4A C24G G25C A45G C60A, the yeast fitness is at most 0.5.

With C4A C22A A69U, the yeast fitness is 0.528.

Turning to C4A G12C U13G C30U A65U, the yeast fitness was at most 0.5.

As for C4A C5U C22U C34A C49U C62U, the yeast fitness was at most 0.5.

With C4A C66U, the yeast fitness amounted to 0.862.

As for C4A C30A A40G, the yeast fitness came to 0.74.

Regarding C4A C27U A37G, the yeast fitness was determined as 0.566.

Take C4A C27G C34G A37U U64A: the yeast fitness is at most 0.5.

In the case of C4A C24G A69U, the yeast fitness was at most 0.5.

Turning to C4A C5G U8A C30A G67C, the yeast fitness was at most 0.5.

U3G U8C G50C G68C: the yeast fitness was at most 0.5.

Take C4A A40G A65G: the yeast fitness was found to be 0.533.

Turning to C4A C24U A36U G39C C46G C55A C66G, the yeast fitness was at most 0.5.

Turning to C4A C24G A37G G50C, the yeast fitness was at most 0.5.

Consider C4A C33A, for which the yeast fitness is 0.705.

In the case of C4A C31U C46A, the yeast fitness was found to be 0.726.

With C4A C22U C60U G67C, the yeast fitness came out at 0.519.

With U3G G44C C55G, the yeast fitness is at most 0.5.

Regarding C4A C5U C27U A37G, the yeast fitness was at most 0.5.

With C4A C29U G67A, the yeast fitness is at most 0.5.

As for U3G U8C C61G G63C, the yeast fitness is at most 0.5.

Turning to C4A C5G U19A C46U A69U, the yeast fitness came out at 0.574.

For the variant C4A C30G G50A, the yeast fitness is at most 0.5.

As to C4A G6C C22U G51C C62A, the yeast fitness was at most 0.5.

Take C4A C5A A42U A57C C61U A65U: the yeast fitness was at most 0.5.

For C4A G6C G10A U28A, the yeast fitness was at most 0.5.

For C4A C5A C22A U28G C33G A57G C62A, the yeast fitness is at most 0.5.

Turning to C4A G12C U13G C30U, the yeast fitness is 0.55.

With C4A A20C C34A G39C A43U, the yeast fitness was 0.512.

As for C4A G12C U19C C24G A43U G67A, the yeast fitness was at most 0.5.

As for C4A C24U C29U, the yeast fitness was at most 0.5.

With C4A C22G A40C G67A, the yeast fitness amounted to 0.61.

For the variant C4A A15C A70U, the yeast fitness was at most 0.5.

For C4A C30A A37C, the yeast fitness was at most 0.5.

In the case of C4A A14C A70G, the yeast fitness was at most 0.5.

In the case of C4A C27U A40U G52C C60G, the yeast fitness is at most 0.5.

Consider C4A C22G C27U, for which the yeast fitness came out at 0.522.

For C4A G9C C11G G44A C60U G67C, the yeast fitness was at most 0.5.

On to C4A G10C C33U C46G U54A, for which the yeast fitness was at most 0.5.

For the variant C4A C5A A20U A69C, the yeast fitness was 0.551.

Turning to C4A C34G C66U, the yeast fitness came to 0.576.

Turning to U3G U16A, the yeast fitness is 0.938.

In the case of C4A A20U C66U, the yeast fitness was at most 0.5.

For the variant C4A C24U, the yeast fitness stood at 0.733.

In the case of C4A C24G, the yeast fitness came out at 0.714.

For the variant C4A G23A C24G C61A C66U, the yeast fitness was at most 0.5.

As for U3G U26A, the yeast fitness came out at 0.944.

Take C4A C31A C33G U47A: the yeast fitness is at most 0.5.

With C4A C24G G44C C62G, the yeast fitness is at most 0.5.

Consider U3G U35G A40C G48A C60U U64G A65U A69C, for which the yeast fitness was at most 0.5.

Take C4A G9C C30A G39A G56C: the yeast fitness is at most 0.5.

Consider U3G U26A A70C, for which the yeast fitness amounted to 1.27.

For C4A G12A C31U U59A G63A, the yeast fitness was at most 0.5.

Turning to C4A A45C, the yeast fitness amounted to 0.754.

As to U3G G68A, the yeast fitness turned out to be 0.851.

On to U3G U8C C24A C30U, for which the yeast fitness is at most 0.5.

Consider C4A A14G A36C U59A, for which the yeast fitness was found to be 0.686.

Turning to C4A C5U G17A C30U G68C, the yeast fitness is at most 0.5.
